Experimental data from ChEMBL document CHEMBL3046444, “Antiproliferative activity and synthesis of 8-prenylnaringenin derivatives by demethylation of 7-O- and 4'-O-substituted isoxanthohumols” (2012).
Converted amounts (≈) assume the structure as drawn. The source made the active and inactive calls. No cut-off for these calls is given here.

Assays:
Format in all cases: functional
[1] = system: CCRF-CEM; test: Antiproliferative activity against Homo sapiens (human) CCRF-CEM cells after 72 hr by MTT assay; conditions: for IC50: read-out: ID50 (the source's name)
How it was run: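 Human leukemia CCRF/CEM cells seeded at 10^5/ml in RPMI 1640 with 10% FBS, penicillin/streptomycin and 2 mM L-glutamine at 37°C, 5% CO2. Compounds were added after 24 h at 0.1–100 μg/ml, with acetone or ethanol vehicle controls, and exposure ran 72 h. MTT was given for 4 h, formazan solubilized in SDS/DMF for 24 h, and read at 570 nm. Triplicates, 3–5 repeats; ID50 in μg/ml vs untreated.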

[2] = system: HT-29; test: Antiproliferative activity against Homo sapiens (human) HT-29 cells after 72 hr by SRB assay; conditions: for IC50: HT-29, 72 h, read-out: ID50 (the source's name)
How it was run: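 HT-29 colon adenocarcinoma cells were plated at 10^5/ml in RPMI 1640/Opti-MEM (1:1) with 5% FBS, antibiotics, 1 mM pyruvate and 2 mM glutamine. Test agents (0.1–100 μg/ml, solvent-matched controls) were added after 24 h and left for 72 h. Cells were TCA-fixed and stained 30 min with 0.4% SRB in 1% acetic acid, dye extracted with 10 mM Tris, OD 540 nm. Triplicates, 3–5 experiments; ID50 (μg/ml).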

[3] = system: MCF7; test: Antiproliferative activity against Homo sapiens (human) MCF7 cells after 72 hr by SRB assay; conditions: for IC50: MCF7, 72 h, read-out: ID50 (the source's name)
How it was run: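 MCF-7 breast cancer cells at 10^5/ml in Eagle's medium with 10% FBS, antibiotics, 2 mM glutamine, 1.0 mM pyruvate, 1% amino acids and 0.8 mg/l insulin, 37°C, 5% CO2. After 24 h, compounds at 0.1–100 μg/ml (acetone/ethanol controls) were added for 72 h. SRB read-out: cold 50% TCA fixation, 0.4% SRB stain, Tris extraction, 540 nm. Triplicates, repeated 3–5 times; 50% proliferation inhibition dose (ID50, μg/ml).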

| SMILES | ID50 [1] | ID50 [2] | ID50 [3] | IC50 [1] [µg/mL] | IC50 [2] [µg/mL] | IC50 [3] [µg/mL] |
| --- | --- | --- | --- | --- | --- | --- |
| C=CCOc1ccc(C2CC(=O)c3c(O)cc(OCC=C)c(CC=C(C)C)c3O2)cc1 (configuration not stated) | inactive | inactive | inactive | – | – | – |
| CCCCCCCCCCCCCCCC(=O)Oc1ccc(C2CC(=O)c3c(O)cc(OC(=O)CCCCCCCCCCCCCCC)c(CC=C(C)C)c3O2)cc1 (configuration not stated) | inactive | inactive | inactive | – | – | – |
| CCCCCCCCCCCCCCCC(=O)Oc1ccc([C@@H]2CC(=O)c3c(OC)cc(OC(=O)CCCCCCCCCCCCCCC)c(CC=C(C)C)c3O2)cc1 | inactive | inactive | inactive | – | – | – |
| CC(=O)Oc1ccc(C2CC(=O)c3c(O)cc(OC(C)=O)c(CC=C(C)C)c3O2)cc1 (configuration not stated) [7,4'-DI-O-ACETYL-8-PRENYLNARINGENIN] | – | – | – | 37 (≈ 87.2 µM) | 36.1 (≈ 85.1 µM) | 28 (≈ 66 µM) |
| COc1cc(OC(C)=O)c(CC=C(C)C)c2c1C(=O)C[C@@H](c1ccc(OC(C)=O)cc1)O2 [7,4'-DI-O-ACETYLISOXANTHOHUMOL] | – | – | – | 23.3 (≈ 53.1 µM) | 32.1 (≈ 73.2 µM) | 16.9 (≈ 38.5 µM) |
| C=CCOc1ccc([C@@H]2CC(=O)c3c(OC)cc(OCC=C)c(CC=C(C)C)c3O2)cc1 [7,4'-DI-O-ALLYLISOXANTHOHUMOL] | – | – | – | 2.7 (≈ 6.21 µM) | 6.2 (≈ 14.3 µM) | 5.2 (≈ 12 µM) |
| COc1ccc(C2CC(=O)c3c(O)cc(OC)c(CC=C(C)C)c3O2)cc1 (configuration not stated) [7,4'-DI-O-METHYL-8-PRENYLNARINGENIN] | inactive | inactive | – | – | – | 36.9 (≈ 100 µM) |
| COc1ccc([C@@H]2CC(=O)c3c(OC)cc(OC)c(CC=C(C)C)c3O2)cc1 [7,4'-DI-O-METHYLISOXANTHOHUMOL] | – | – | – | 5 (≈ 13.1 µM) | 6 (≈ 15.7 µM) | 6.6 (≈ 17.3 µM) |
| CCCCCOc1ccc([C@@H]2CC(=O)c3c(OC)cc(OCCCCC)c(CC=C(C)C)c3O2)cc1 [7,4'-DI-O-N-PENTYL-8-ISOXANTHOHUMOL] | – | – | – | 4.3 (≈ 8.69 µM) | 8.2 (≈ 16.6 µM) | 7.1 (≈ 14.4 µM) |
| CCCCCOc1cc(OC)c2c(c1CC=C(C)C)O[C@H](c1ccc(O)cc1)CC2=O [7-O-N-PENTYLISOXANTHOHUMOL] | – | – | – | 5.4 (≈ 12.7 µM) | 6.9 (≈ 16.3 µM) | 8.3 (≈ 19.6 µM) |
| CCCCCOc1cc(O)c2c(c1CC=C(C)C)OC(c1ccc(O)cc1)CC2=O (configuration not stated) [7-O-PENTYL-8-PRENYLNARINGENIN] | – | – | – | 4.8 (≈ 11.7 µM) | 10 (≈ 24.4 µM) | 3.9 (≈ 9.5 µM) |
| COc1cc(O)c(CC=C(C)C)c2c1C(=O)CC(c1ccc(O)cc1)O2 (configuration not stated) [ISOXANTHOHUMOL] | – | – | – | 18.2 (≈ 51.4 µM) | 32.6 (≈ 92 µM) | 9.4 (≈ 26.5 µM) |
| CC(C)=CCc1c(O)cc(O)c2c1OC(c1ccc(O)cc1)CC2=O (configuration not stated) [SOPHORAFLAVANONE B] | – | – | – | 24.2 (≈ 71.1 µM) | 33.2 (≈ 97.5 µM) | 19.4 (≈ 57 µM) |
| COc1cc(O)c(CC=C(C)C)c(O)c1C(=O)/C=C/c1ccc(O)cc1 [XANTHOHUMOL] | – | – | – | 4.1 (≈ 11.6 µM) | 3.8 (≈ 10.7 µM) | 4.7 (≈ 13.3 µM) |
